Experiments:
[1] = target: Dual specificity protein kinase TTK (Homo sapiens) (UniProt P33981); experiment: Inhibition of TTK (unknown origin) assessed as remaining activity at 10 uM by ATP-competition binding assay relative to control
[2] = target: Serine/threonine-protein kinase Aurora (Homo sapiens, UniProt Q96GD4+Q9UQB9+O14965); experiment: Inhibition of AURA/AURB/AURC in human HeLa cells lysate pre incubated for 15 mins followed by ATP acyl phosphate probe addition and measured after 10 mins by LC-MS/MS analysis; format: subcellular
Method in brief: (§1)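 KiNativ-type profiling in HeLa lysate (5 mg/mL total protein). Lysate preincubated 15 min with inhibitor at 50, 10, 2, 0.8 or 0 μM, then ATP or ADP acylphosphate probe added (5 μM final) for 10 min. Reaction stopped with urea and analysed by targeted MS, using up to four fragment ions per kinase peptide-probe conjugate. % inhibition calculated against untreated lysate. Duplicate reactions.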

[3] = target: Inhibitor of nuclear factor kappa-B kinase subunit alpha (Homo sapiens, UniProt O15111); experiment: Inhibition of IKKA in human HeLa cells lysate pre incubated for 15 mins followed by ATP acyl phosphate probe addition and measured after 10 mins by LC-MS/MS analysis; format: subcellular
PKC alpha and beta-2 = PKC alpha and beta-2 (Homo sapiens, UniProt P17252+P05771); experiment: Inhibition of PKCalpha/beta in human HeLa cells lysate pre incubated for 15 mins followed by ATP acyl phosphate probe addition and measured after 10 mins by LC-MS/MS analysis; format: subcellular
SRSF protein kinase 1 = SRSF protein kinase 1 (Homo sapiens, UniProt Q96SB4); experiment: Inhibition of SRPK1 in human HeLa cells lysate pre incubated for 15 mins followed by ATP acyl phosphate probe addition and measured after 10 mins by LC-MS/MS analysis; format: subcellular
[4] = target: Tyrosine-protein kinase receptor UFO (Homo sapiens, UniProt P30530); experiment: Inhibition of AXL in human HeLa cells lysate pre incubated for 15 mins followed by ADP acyl phosphate probe addition and measured after 10 mins by LC-MS/MS analysis; format: subcellular; method in brief: as §1
[5] = target: Epidermal growth factor receptor (Homo sapiens, UniProt P00533); experiment: Inhibition of EGFR in human HeLa cells lysate pre incubated for 15 mins followed by ADP acyl phosphate probe addition and measured after 10 mins by LC-MS/MS analysis; format: subcellular
[6] = Inhibition of PRKX/PRKY in human HeLa cells lysate pre incubated for 15 mins followed by ADP acyl phosphate probe addition and measured after 10 mins by LC-MS/MS analysis; format: subcellular
[7] = target: T1, Dual specificity mitogen-activated protein kinase kinase 7 (Homo sapiens) (UniProt O14733); experiment: Inhibition of MAP2K7 in human HeLa cells lysate at 50 uM pre incubated for 15 mins followed by ADP acyl phosphate probe addition and measured after 10 mins by LC-MS/MS analysis relative to control; format: subcellular; conditions: time 25.0 min
T1 sequence (whole entry): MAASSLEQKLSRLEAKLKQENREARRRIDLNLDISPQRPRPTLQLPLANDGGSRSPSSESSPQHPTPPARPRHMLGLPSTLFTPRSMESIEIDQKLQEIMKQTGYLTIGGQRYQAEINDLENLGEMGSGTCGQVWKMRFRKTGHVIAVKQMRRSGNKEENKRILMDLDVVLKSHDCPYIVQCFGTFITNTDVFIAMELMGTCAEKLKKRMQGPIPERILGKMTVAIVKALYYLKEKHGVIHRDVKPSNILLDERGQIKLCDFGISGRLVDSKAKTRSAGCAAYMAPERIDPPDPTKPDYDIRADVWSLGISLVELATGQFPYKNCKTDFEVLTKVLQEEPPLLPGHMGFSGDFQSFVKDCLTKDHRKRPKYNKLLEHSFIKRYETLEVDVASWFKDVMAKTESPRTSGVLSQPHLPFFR

[8] = target: T2, Interleukin-1 receptor-associated kinase 4 (Homo sapiens) (UniProt Q9NWZ3); experiment: Inhibition of IRAK4 in human HeLa cells lysate at 50 uM pre incubated for 15 mins followed by ADP acyl phosphate probe addition and measured after 10 mins by LC-MS/MS analysis relative to control; format: subcellular; conditions: time 25.0 min
T2 sequence (whole entry): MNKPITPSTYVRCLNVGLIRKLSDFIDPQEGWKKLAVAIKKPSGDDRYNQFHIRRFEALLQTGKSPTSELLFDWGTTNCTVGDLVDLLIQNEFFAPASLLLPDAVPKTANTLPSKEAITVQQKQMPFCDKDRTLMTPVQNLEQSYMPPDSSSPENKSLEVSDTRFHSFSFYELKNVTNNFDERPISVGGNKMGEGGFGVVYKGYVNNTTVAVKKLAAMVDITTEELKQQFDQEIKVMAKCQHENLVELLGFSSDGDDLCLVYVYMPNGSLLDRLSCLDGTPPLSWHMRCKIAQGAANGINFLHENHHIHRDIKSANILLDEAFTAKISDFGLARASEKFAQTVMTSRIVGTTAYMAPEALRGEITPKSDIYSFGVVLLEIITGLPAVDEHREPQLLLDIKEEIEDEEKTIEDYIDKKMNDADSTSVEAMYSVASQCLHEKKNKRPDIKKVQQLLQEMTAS

Insulin receptor = Insulin receptor (Homo sapiens, UniProt P06213); experiment: Inhibition of INSR in human HeLa cells lysate at 10 uM pre incubated for 15 mins followed by ADP acyl phosphate probe addition and measured after 10 mins by LC-MS/MS analysis relative to control; format: subcellular; conditions: time 25.0 min
[9] = target: Calcium/calmodulin-dependent protein kinase type II subunit delta (Homo sapiens, UniProt Q13557); experiment: Inhibition of CAMK2d in human HeLa cells lysate at 50 uM pre incubated for 15 mins followed by ATP acyl phosphate probe addition and measured after 10 mins by LC-MS/MS analysis relative to control; format: subcellular; conditions: time 25.0 min; method in brief: as §1
[10] = target: Glycogen synthase kinase-3 beta (Homo sapiens, UniProt P49841); experiment: Inhibition of GSK3B isoform 2 in human HeLa cells lysate at 50 uM pre incubated for 15 mins followed by ATP acyl phosphate probe addition and measured after 10 mins by LC-MS/MS analysis relative to control; format: subcellular; conditions: time 25.0 min
[11] = target: Interferon-induced, double-stranded RNA-activated protein kinase (Homo sapiens, UniProt P19525); experiment: Inhibition of PKR in human HeLa cells lysate at 50 uM pre incubated for 15 mins followed by ATP acyl phosphate probe addition and measured after 10 mins by LC-MS/MS analysis relative to control; format: subcellular; conditions: time 25.0 min
[12] = target: Cyclin-dependent kinase 10 (Homo sapiens, UniProt Q15131); experiment: Inhibition of CDK10 in human HeLa cells lysate at 2 uM pre incubated for 15 mins followed by ATP acyl phosphate probe addition and measured after 10 mins by LC-MS/MS analysis relative to control; format: subcellular; conditions: time 25.0 min
Method in brief: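 KiNativ profiling in HeLa lysate (5 mg/mL total protein). Lysate incubated 15 min with inhibitor at 50, 10, 2, 0.8 or 0 μM. ATP or ADP acylphosphate probe then added (5 μM final) and reacted 10 min. Reaction stopped with urea and analysed by targeted MS, using up to four fragment ions per kinase peptide-probe conjugate. % inhibition taken against untreated lysate. Run in duplicate.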

[13] = target: Mitogen-activated protein kinase kinase kinase 5 (Homo sapiens) (UniProt Q99683); experiment: Inhibition of MAP3K5 in human HeLa cells lysate at 2 uM pre incubated for 15 mins followed by ATP acyl phosphate probe addition and measured after 10 mins by LC-MS/MS analysis relative to control; format: subcellular; conditions: time 25.0 min
[14] = Toxicity in C57Bl/6 mouse assessed as distress effect at 50 mg/kg, ip for 14 days; format: organism-based; conditions: in vivo, 336 h, time 14 day

Chain of Tyrosine-protein kinase receptor UFO (P30530 whole entry): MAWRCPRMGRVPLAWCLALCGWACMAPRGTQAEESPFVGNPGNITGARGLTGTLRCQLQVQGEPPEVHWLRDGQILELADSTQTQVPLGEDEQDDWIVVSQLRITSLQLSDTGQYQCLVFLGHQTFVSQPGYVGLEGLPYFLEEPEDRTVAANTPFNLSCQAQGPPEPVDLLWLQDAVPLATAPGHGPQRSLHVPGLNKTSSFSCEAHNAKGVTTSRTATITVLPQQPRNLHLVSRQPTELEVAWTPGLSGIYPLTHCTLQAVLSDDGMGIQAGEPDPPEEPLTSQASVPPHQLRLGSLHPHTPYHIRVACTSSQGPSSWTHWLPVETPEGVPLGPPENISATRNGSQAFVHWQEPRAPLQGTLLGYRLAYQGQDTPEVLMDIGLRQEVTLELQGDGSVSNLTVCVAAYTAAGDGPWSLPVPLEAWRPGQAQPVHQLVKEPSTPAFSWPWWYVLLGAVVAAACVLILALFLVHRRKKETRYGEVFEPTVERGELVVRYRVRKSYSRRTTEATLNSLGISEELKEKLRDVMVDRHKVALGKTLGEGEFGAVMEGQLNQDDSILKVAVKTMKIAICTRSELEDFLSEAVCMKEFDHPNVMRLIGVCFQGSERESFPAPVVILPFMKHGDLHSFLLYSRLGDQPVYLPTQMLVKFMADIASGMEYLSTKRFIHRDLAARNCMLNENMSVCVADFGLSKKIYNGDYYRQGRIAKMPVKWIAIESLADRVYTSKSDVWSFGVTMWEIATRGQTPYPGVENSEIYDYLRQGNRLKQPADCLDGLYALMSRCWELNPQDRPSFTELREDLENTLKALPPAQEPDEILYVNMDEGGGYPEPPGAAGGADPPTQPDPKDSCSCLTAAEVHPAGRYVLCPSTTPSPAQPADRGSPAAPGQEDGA
Chain of Dual specificity protein kinase TTK (Homo sapiens) (P33981 whole entry): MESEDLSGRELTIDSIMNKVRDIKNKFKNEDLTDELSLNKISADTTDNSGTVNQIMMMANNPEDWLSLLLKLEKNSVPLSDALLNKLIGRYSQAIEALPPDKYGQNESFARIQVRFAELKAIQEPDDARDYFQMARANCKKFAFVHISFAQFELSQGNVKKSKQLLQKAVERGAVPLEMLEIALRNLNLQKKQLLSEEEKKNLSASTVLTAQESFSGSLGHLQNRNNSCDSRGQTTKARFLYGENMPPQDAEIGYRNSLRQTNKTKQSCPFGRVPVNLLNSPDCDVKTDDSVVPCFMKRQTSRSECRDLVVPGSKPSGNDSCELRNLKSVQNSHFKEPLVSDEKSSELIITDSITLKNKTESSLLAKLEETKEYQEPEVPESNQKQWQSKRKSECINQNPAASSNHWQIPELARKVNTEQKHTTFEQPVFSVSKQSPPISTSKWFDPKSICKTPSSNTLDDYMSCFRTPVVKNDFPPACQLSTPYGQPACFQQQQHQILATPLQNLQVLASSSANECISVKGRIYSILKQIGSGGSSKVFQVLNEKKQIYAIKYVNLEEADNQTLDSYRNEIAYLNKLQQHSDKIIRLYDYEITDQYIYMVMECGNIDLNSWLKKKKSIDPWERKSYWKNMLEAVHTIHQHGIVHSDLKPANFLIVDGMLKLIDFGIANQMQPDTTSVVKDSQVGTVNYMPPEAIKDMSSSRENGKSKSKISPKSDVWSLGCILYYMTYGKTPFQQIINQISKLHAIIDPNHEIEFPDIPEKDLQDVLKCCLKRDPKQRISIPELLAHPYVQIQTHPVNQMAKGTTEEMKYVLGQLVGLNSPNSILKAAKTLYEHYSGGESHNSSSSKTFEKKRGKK
Chain of Insulin receptor (P06213 28-758 limits assumed): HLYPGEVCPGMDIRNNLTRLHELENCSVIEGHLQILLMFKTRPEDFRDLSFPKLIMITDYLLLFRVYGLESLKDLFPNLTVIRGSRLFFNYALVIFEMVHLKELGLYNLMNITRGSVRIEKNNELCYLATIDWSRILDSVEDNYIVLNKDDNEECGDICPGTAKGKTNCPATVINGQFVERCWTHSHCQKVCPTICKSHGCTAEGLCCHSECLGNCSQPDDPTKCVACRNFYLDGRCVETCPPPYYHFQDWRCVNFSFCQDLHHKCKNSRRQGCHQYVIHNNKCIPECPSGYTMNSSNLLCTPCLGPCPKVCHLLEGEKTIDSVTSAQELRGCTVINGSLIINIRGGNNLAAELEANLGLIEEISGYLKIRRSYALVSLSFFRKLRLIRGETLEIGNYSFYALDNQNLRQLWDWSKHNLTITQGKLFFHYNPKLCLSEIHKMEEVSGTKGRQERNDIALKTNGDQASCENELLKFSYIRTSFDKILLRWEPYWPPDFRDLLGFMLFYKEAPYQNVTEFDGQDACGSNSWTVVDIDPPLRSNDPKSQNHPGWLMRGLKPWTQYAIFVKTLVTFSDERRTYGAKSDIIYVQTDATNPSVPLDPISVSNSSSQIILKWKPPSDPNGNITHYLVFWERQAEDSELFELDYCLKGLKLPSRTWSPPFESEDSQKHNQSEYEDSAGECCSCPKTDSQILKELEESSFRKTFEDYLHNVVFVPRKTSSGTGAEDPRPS
Chain of Insulin receptor (P06213 763-1382 limits assumed): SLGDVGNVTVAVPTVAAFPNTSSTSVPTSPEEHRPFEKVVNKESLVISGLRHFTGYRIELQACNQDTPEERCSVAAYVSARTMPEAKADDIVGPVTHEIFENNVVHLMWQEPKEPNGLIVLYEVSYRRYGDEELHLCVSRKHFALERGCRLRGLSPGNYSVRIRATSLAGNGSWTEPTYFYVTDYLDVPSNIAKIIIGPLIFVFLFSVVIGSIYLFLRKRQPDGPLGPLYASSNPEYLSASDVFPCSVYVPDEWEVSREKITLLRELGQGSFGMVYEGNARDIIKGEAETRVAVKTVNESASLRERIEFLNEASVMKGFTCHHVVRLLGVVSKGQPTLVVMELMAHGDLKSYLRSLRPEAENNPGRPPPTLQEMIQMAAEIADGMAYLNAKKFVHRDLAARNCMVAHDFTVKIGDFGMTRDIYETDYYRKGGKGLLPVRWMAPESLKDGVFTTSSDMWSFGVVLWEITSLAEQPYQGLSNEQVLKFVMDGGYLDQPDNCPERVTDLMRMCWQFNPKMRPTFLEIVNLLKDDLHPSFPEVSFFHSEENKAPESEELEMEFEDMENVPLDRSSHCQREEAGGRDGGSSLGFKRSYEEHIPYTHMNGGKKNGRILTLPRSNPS
Chain of Mitogen-activated protein kinase kinase kinase 5 (Homo sapiens) (Q99683 whole entry): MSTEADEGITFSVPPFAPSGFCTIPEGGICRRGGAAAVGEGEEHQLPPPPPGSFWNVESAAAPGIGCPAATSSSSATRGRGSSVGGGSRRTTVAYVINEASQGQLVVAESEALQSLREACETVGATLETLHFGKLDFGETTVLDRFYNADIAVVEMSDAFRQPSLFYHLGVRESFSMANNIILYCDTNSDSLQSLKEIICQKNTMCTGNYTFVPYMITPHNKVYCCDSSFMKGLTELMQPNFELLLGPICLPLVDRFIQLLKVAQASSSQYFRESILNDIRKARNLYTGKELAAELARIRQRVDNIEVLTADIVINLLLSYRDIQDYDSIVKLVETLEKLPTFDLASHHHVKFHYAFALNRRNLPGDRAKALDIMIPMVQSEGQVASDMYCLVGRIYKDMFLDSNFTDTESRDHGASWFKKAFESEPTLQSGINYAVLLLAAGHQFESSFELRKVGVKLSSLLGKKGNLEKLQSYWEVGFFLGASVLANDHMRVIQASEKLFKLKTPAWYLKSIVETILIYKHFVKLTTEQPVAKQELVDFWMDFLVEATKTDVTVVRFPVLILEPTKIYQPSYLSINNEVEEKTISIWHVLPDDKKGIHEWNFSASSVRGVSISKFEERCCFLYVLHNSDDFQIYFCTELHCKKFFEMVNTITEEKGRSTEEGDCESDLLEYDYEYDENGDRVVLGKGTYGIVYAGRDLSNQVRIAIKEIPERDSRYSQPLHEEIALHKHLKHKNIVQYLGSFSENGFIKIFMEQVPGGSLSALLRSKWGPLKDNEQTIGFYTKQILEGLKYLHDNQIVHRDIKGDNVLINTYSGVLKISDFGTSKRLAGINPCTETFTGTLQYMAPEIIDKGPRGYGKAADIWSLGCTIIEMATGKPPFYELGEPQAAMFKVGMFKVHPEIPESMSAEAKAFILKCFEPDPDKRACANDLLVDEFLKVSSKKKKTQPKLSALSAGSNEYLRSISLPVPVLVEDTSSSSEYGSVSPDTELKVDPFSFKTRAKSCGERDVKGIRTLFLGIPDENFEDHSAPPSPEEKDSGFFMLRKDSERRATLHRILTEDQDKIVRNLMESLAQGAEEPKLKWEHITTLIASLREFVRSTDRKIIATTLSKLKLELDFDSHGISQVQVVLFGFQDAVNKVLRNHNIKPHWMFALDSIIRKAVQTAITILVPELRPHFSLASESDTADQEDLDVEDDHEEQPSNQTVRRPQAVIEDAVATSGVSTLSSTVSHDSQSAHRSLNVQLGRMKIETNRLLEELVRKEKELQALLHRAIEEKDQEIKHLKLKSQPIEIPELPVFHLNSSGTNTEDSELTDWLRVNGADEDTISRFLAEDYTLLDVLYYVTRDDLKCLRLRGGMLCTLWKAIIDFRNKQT
Chain of Calcium/calmodulin-dependent protein kinase type II subunit delta (Q13557 whole entry, canonical isoform): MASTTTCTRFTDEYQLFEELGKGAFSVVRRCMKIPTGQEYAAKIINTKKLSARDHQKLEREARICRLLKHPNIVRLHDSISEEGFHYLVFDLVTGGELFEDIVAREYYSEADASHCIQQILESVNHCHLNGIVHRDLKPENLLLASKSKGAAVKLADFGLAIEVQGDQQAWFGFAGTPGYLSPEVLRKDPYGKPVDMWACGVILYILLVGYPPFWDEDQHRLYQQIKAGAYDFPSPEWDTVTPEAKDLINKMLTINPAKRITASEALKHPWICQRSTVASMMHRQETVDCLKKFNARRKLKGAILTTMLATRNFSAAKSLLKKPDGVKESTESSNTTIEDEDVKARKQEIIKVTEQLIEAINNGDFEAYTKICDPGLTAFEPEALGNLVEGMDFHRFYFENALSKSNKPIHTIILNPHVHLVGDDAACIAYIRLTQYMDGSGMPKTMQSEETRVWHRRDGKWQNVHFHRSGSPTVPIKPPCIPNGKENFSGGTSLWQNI

Work on `CCOc1cc(N2CCC(O)CC2)ccc1Nc1ncc2c(n1)N(C)c1ccccc1C(=O)N2C` yielded an Activity [1] of 19%, an IC50 [2] greater than 50 µM and an IC50 [3] greater than 50 µM. The IC50 (PKC alpha and beta-2) was greater than 50 µM, the IC50 (SRSF protein kinase 1) was greater than 50 µM and the IC50 [4] was greater than 50 µM. It also gave an IC50 [5] greater than 50 µM, an IC50 [6] greater than 50 µM and an inhibition [7] of 4.2%. It also gave an inhibition [8] of -0.4%, an inhibition (Insulin receptor) of -8% and an inhibition [9] of 40.8%. It also gave an inhibition [10] of 22.3%, an inhibition [11] of -8.3% and an inhibition [12] of 3.7%. For the same molecule, the inhibition [13] was -6.5% and the Activity [14] was “Non-Toxic”.

— ChEMBL document CHEMBL5661979, “Pharmacological inhibition of BMK1 suppresses tumor growth through promyelocytic leukemia protein” (Cancer Cell, 2010)
